The source of these data is the RNAGym collection of RNA variant scans (doi:10.1126/science.aae0568).

Fewer inactive variants are shown than the library holds.

The chains are these.
B1: tRNA (parent)
chain: GUUCCGUUGGCGUAAUGGUAACGCGUCUCCCUCCUAAGGAGAAGACUGCGGGUUCGAGUCCCGUACGGAACG

In the data set the parent is B1. As to the kind of experiment: yeast fitness relative to wild type (ratio to wild type); higher = fitter; tRNA-Arg(CCU), competitive growth, 37 C, YPD. The gist of the method:
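Variants of the tRNA-Arg(CCU) gene, chemically synthesised with a 3% per-site mutation rate at 69 sites, were placed at the native genomic locus in Saccharomyces cerevisiae. The pooled strains were competed in YPD at 37°C for 24 hours in six parallel replicates. Gene amplicons from the start population and from each end population were read by 100-nucleotide paired-end sequencing. Darwinian fitness relative to wild type came from changes in genotype frequencies; genotypes needed ≥ 100 starting reads, and estimates < 0.5 were set to 0.5.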
With GUUCCGUUGGCGUAAUGGUAACGUGUCUCCCUUCUAAGGAGAAGACUGCGGGUUCGAGUCCCGUACGGAACG [C24U C33U], the yeast fitness was determined as 0.747.

With GUUCCGUUGGCGUAAUGGUAACGUGUCUCCCUCCUAAGGAGAAGACUGGGGGUUCCAAUCCCGUACGGAACG [C24U C49G G56C G58A], the yeast fitness stood at 0.57.

As to GUUCCGUUGGCGUAAUGGUAACGUGUCUCCCUCCUAAGGAGAAGACUGGGGGUUCCAGUCCCGUACGGAACG [C24U C49G G56C], the yeast fitness is ≤ 0.5.

Turning to GUUCCGUUGGCGUAAUGGUAACGUGUCUCCCUCAUAAGAAGAAGACUGCGGGUUCGAGUCCCGUACGGAACG [C24U C34A G39A], the yeast fitness amounted to 0.535.

As to GUUCCGUUGGCGUAAUGGUAACGUGUCUCCCUCUUAAGGAGAAGACUGCGGGUUCGAAUCCCGUACGGAACG [C24U C34U G58A], the yeast fitness was ≤ 0.5.

Turning to GUUCCGUUGGCGUAAUGGUAACGUGUCUCCCUGUUAAGGAGAAGACUGCGGGUUCGAGUCCUGUACGGAACG [C24U C33G C34U C62U], the yeast fitness was ≤ 0.5.

Regarding GUUCCGUUGGCGUAAUGGUAACGUGUCUCCCUCUUAAGGAGAAGACUGUGGGUUCGAGUCUCGUACGGAACG [C24U C34U C49U C61U], the yeast fitness was ≤ 0.5.

On to GUUCCGUUGGCGUAAUGGUAACGUGUCUCCCUCUUAAGGAGAAGACUGCGGGUUCGUGUUCCGUACGGAACG [C24U C34U A57U C60U], for which the yeast fitness is ≤ 0.5.

In the case of GUUCCGUUGGCGUAAUGGUAACGUGUCUCCCUCUUAAGGAGAAGAAUGCGGGUUCGAGUCCCGUACAGAACG [C24U C34U C46A G67A], the yeast fitness was ≤ 0.5.

Take GUUCCGUUGGCGUAAUGGUAACGUGUCUCCCUUCUAAGGAGAACACUGCGGGUUCGAGUCCCGUACGGAACG [C24U C33U G44C]: the yeast fitness amounted to 0.633.

For GUUCCGUUGGCGUAAUGGUAACGUGUCUCCCUCGUAAGGAGAAGACUGCGGGUUCGAGUCCCGUACGGAACG [C24U C34G], the yeast fitness stood at 0.72.

Regarding GUUCCGUUGGCGUAAUGGUAACGUGUCUCCCUCUUAAGGAGAAGACUGCGGGUUCGAGUCCCGUACGGAACG [C24U C34U], the yeast fitness worked out at 0.688.

As for GUUCCGUUGGCGUAAUGGUAACGUGUCUCCCUCGUAAGGAGAAGACUGCGAGUUCGAGUCCCGUACGGAACG [C24U C34G G51A], the yeast fitness is 0.663.

Turning to GUUCCGUUGGCGUAAUGGUAACGUGUCUCCCUCCUAAGGAGAAGAUUGCGGGUUCGAGUCCCGUUCGGAACG [C24U C46U A65U], the yeast fitness came out at 0.714.

Consider GUUCCGUUGGCGUAAUGGUAACGUGUCUCCCUGCUAAGGAGAAGACUGCGGGCUUGAGUCCCGUACGGAGCG [C24U C33G U53C C55U A70G], for which the yeast fitness was ≤ 0.5.

As to GUUCCGUUGGCGUAAUGGUAACGUGUCUCCCUCUUAAGGGGAAGACUGCAGGUUGGAGUCCCGUACGGAACG [C24U C34U A40G G50A C55G], the yeast fitness was ≤ 0.5.

Turning to GUUCCGUUGGCGUAAUGGUAACGUGUCUCCCUCCUAAGGAGAAGAUUGCGGGUUCGAGUCCCGUACGGAUCG [C24U C46U A70U], the yeast fitness was found to be 0.75.

Consider GUUCCGUUGGCGUAAUGGUAACGUGUCUCCCUCGUAAGGAGAAGACUGCGGGUUCGAGUCCUGUACGGAACG [C24U C34G C62U], for which the yeast fitness was 0.584.

With GUUCCGUUGGCGUAAUGGUAACGUGUCUCCCUCUUAAGGAGAAGACUGCGGGUUCGAGUCCCGUACGGCACG [C24U C34U A69C], the yeast fitness came out at 0.502.

As for GUUCCGUUGGCGUAAUGGUAACGUGUCUCCCUCGUAAGGAGAAGUCUGCGGGUUCGAGUCCCGUACGCAACG [C24U C34G A45U G68C], the yeast fitness is ≤ 0.5.

For the variant GUUCCGUUGGCGUAAUGGUAACGUGUCUCCCUCCUAAGGAGAAGAAUGCGGGUUCGAGUCCCGCACGGAACG [C24U C46A U64C], the yeast fitness was found to be 0.973.

Consider GUUCCGUUGGCGUAAUGGUAACGUGUCUCCCUUCUAAGGAAAAGACUGCGGGUUCGAGUCUCGUACGGAACG [C24U C33U G41A C61U], for which the yeast fitness was ≤ 0.5.

As to GUUCCGUUGGCGUAAUGGUAACGUGUCUCCCUCGUAAGGAGAAGACUGCGGGUUCAAGUCCCGUACGGAACG [C24U C34G G56A], the yeast fitness is ≤ 0.5.

Regarding GUUCCGUUGGCGUAAUGGUAACGUGUCUCCCUCUUAAGGGGAAGACUGCGGGUUGGAGUCCCGUACGGAACG [C24U C34U A40G C55G], the yeast fitness was ≤ 0.5.

For GUUCCGUUGGCGUAAUGGUAACGUGUCUCCCUCCUAAGGAGAAGACUGAGGGUUCGAGUCCCGUACGGAACG [C24U C49A], the yeast fitness amounted to 0.716.

With GUUCCGUUGGCGUAAUGGUAACGUGUCUCCCUGCUAAGGAGAAGACUGCGGCUUCGAGUCUCGUACGGAACG [C24U C33G G52C C61U], the yeast fitness is ≤ 0.5.

On to GUUCCGUUGGCGUAAUGGUAACGUGUCUCCCUCUUAAGGAGAAGAUUGCGGGUUCGAGUCCCGUACGGAACG [C24U C34U C46U], for which the yeast fitness was ≤ 0.5.

Consider GUUCCGUUGGCGUAAUGGUAACGUGUCUCCCUCUUAAGGAGAAGAAUGCGGGUUCGAGUCCCGUACGGAACG [C24U C34U C46A], for which the yeast fitness was ≤ 0.5.

In the case of GUUCCGUUGGCGUAAUGGUAACGUGUCUCCCUCCUAAGGAGAAGAAUGCGGGUUUGACUCCCGUACGGAACG [C24U C46A C55U G58C], the yeast fitness was found to be 0.793.

Turning to GUUCCGUUGGCGUAAUGGUAACGUGUCUCCCUCCUAAGGAGAAGAGUGAGGGUUCGAGUCUCGUACGGAACG [C24U C46G C49A C61U], the yeast fitness is ≤ 0.5.

As to GUUCCGUUGGCGUAAUGGUAACGUGUCUCCCUCUUAAGGAGAAGACUGCGGGUUCCGGUCCCGUACGUAACG [C24U C34U G56C A57G G68U], the yeast fitness is ≤ 0.5.

Regarding GUUCCGUUGGCGUAAUGGUAACGUGUCUCCCUUCUAAGGAGAAGAUUGAGGGUUCGAGUCCUGUACGGUACG [C24U C33U C46U C49A C62U A69U], the yeast fitness is ≤ 0.5.

On to GUUCCGUUGGCGUAAUGGUAACGUGUCUCCCUUCUAAGGAGAAGACUACGGGUUCGAGUCUCGUACGGAACG [C24U C33U G48A C61U], for which the yeast fitness is ≤ 0.5.

On to GUUCCGUUGGCGUAAUGGUAACGUGUCUCCCUCGUAAGGAGAAGACUGCGGGUUCGUGUCGCGUACGGAACG [C24U C34G A57U C61G], for which the yeast fitness is ≤ 0.5.

For GUUCCGUUGGCGUAAUGGUAACGUGUCUCCCUCCUAAGGAGAAGAAUGCGGGUUCGAGUCCCGUACGGAACG [C24U C46A], the yeast fitness is 0.925.

For GUUCCGUUGGCGUAAUGGUAACGUGUCUCCCUCCUAAGGAGAAGAUUGCGGGUUCGAGUCCCGUACGGAACG [C24U C46U], the yeast fitness turned out to be 0.983.

As for GUUCCGUUGGCGUAAUGGUAACGUGUCUCCCUCCUAAGGAGAAGAGUGCGGGUUCGAGUCCCGUACGGAACG [C24U C46G], the yeast fitness stood at 1.01.

GUUCCGUUGGCGUAAUGGUAACGUGUCUCCCUCUUAAGGAAAAGACUGCGGGUUCGAGUCCCGUACGGAACG [C24U C34U G41A]: the yeast fitness was 0.539.
